Laboratory results as given in ChEMBL document CHEMBL1122037, “Use of adenine nucleotide derivatives to assess the potential of exo-active-site-directed reagents as species- or isozyme-specific enzyme inactivators. 4. Interactions of adenosine 5'-triphosphate derivatives with adenylate kinases from Escherichia coli and rat tissues” (J Med Chem, 1982).
Values joined by “and” are separate entries in the source; they are usually repeats but may differ in a detail not shown here. Equal values may be shown once. Each block holds one compound with its values, some of them ahead of it.

How the values were obtained:
[1] = system: Adenylate kinase, muscle isozyme (Rattus norvegicus); experiment: Ability of the 0.094 mM compound to inactivate rat muscle adenylate kinase was determined, after exposing enzyme to 1.4 mM levels of ATP activity expressed as % loss of inactivation
Escherichia coli [2] = experiment: Ability to inhibit Escherichia coli adenylate kinase II, activity expressed as Maximum velocity; type: ADME; details: in vitro
Summary of the method: (§1)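 Coupled spectrophotometric assay (pyruvate kinase/lactate dehydrogenase, NADH oxidation) in 0.1 M Tris-HCl pH 7.6 with 2 mM MgSO4, 0.12 M KCl, 0.31 mM PEP, 0.38 mM NADH and 0.25 mM AMP. Derivatives were added as 1:1 Mg complexes. KM was obtained from linear Lineweaver-Burk plots using five or more substrate levels spanning 0.5–4.0 × KM. Inhibition was typed as competitive or noncompetitive versus ATP.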

Rattus norvegicus [3] = species: Rattus norvegicus; experiment: Ability of the 1.42 mM compound to inactivate rat muscle adenylate kinase was determined, after exposing enzyme to 2.2 mM levels of ATP activity expressed as percent loss of inactivation
Summary of the method: (§2)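 Rat muscle enzyme preincubated at 22 °C with the 1:1 Mg2+ complex of the derivative, alone or with added AMP or ATP. Aliquots were assayed at intervals in the coupled system containing 1 mM ATP, alongside controls lacking the derivative. Half-time of inactivation was taken from pseudo-first-order plots, or % activity loss at 5–6 h was reported.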

Escherichia coli [4] = experiment: Ability to inactivate Escherichia coli adenylate kinase after exposing enzyme to 0 mM levels of MgATP at concentration of 4.5mM, pH 7.6 for 6 h; type: functional
Summary of the method: (§3)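 E. coli B enzyme, partially purified 27-fold (fraction IV), exposed 6 h at 22 °C, pH 7.6, to the Mg2+ 1:1 complex of the ATP derivative in the Tris/MgSO4/KCl reaction buffer, with or without MgATP. Aliquots withdrawn at intervals and assayed spectrophotometrically with 1 mM ATP. Activity was compared with controls lacking the derivative. Read-out is % inactivation after 6 h.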

Rattus norvegicus [5] = species: Rattus norvegicus; experiment: Ability of the 1.10 mM compound to inactivate rat muscle adenylate kinase was determined, after exposing enzyme to 2.2 mM levels of ATP activity expressed as percent loss of inactivation
Summary of the method: as §2

Rattus norvegicus [6] = species: Rattus norvegicus; experiment: Ability to inhibit rat adenylate kinase III, activity expressed as half-maximal velocity; type: ADME
Summary of the method: as §1

[7] = target: T1, GTP:AMP phosphotransferase AK3, mitochondrial (Rattus norvegicus, UniProt P29411); experiment: Ability to inhibit rat adenylate kinase III, activity expressed as Inhibition constant
Summary of the method: as §1

Rattus norvegicus [8] = species: Rattus norvegicus; experiment: Ability to inhibit rat adenylate kinase II, activity expressed as Maximum velocity; type: ADME
Summary of the method: as §1

Rattus norvegicus [9] = species: Rattus norvegicus; experiment: Ability to inhibit rat adenylate kinase II, activity expressed as half-maximal velocity; type: ADME; details: in vitro
Summary of the method: as §1

Rattus norvegicus [10] = species: Rattus norvegicus; experiment: Ability to inhibit rat adenylate kinase III, activity expressed as Maximum velocity; type: ADME; details: in vitro
Summary of the method: as §1

[11] = target: Adenylate kinase 2, mitochondrial (Rattus norvegicus) (UniProt P29410); experiment: Ability to inhibit rat adenylate kinase II, […]
Summary of the method: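 Rat adenylate kinase isozyme II. ATP derivatives were used as 1:1 Mg²⁺ complexes and varied against ATP as phosphate donor. Coupled PK/LDH NADH-oxidation spectrophotometric assay in 0.1 M Tris-HCl pH 7.6 with 2 mM MgSO₄, 0.12 M KCl, 0.31 mM PEP, 0.38 mM NADH and 0.25 mM AMP. Inhibition type was assigned as competitive or noncompetitive with respect to ATP from initial-velocity kinetics.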

Escherichia coli [12] = experiment: Ability to inactivate Escherichia coli adenylate kinase after exposing enzyme to 0 mM levels of MgATP at concentration of 13.5 mM, pH 7.6
Summary of the method: as §3

[13] = target: Adenylate kinase 2, mitochondrial (Rattus norvegicus, UniProt P29410); experiment: Ability to inhibit rat adenylate kinase II, activity expressed as Inhibition constant
Summary of the method: as §1

[14] = target: Adenylate kinase (Escherichia coli) (UniProt P69441); experiment: Ability of the 9 mM compound to inactivate adenylate kinase was determined, after exposing enzyme to 0 mM levels of MgATP in 6 h at 22 degree C
[15] = target: Adenylate kinase (Escherichia coli) (UniProt P69441); experiment: Ability to inhibit Escherichia coli adenylate kinase II activity expressed as half maximal velocity
[16] = target: T1, GTP:AMP phosphotransferase AK3, mitochondrial; experiment: Ability to inhibit rat adenylate kinase III, activity expressed as Inhibition constant; Competitive inhibition
Summary of the method: as §1

[17] = target: Adenylate kinase (Escherichia coli) (UniProt P69441); experiment: Ability to inactivate adenylate kinase was determined, after exposing enzyme to mM levels of MgATP at pH 7.6
Escherichia coli [18] = experiment: Ability to inactivate adenylate kinase was determined, after exposing enzyme to mM levels of MgATP at pH 7.6 at a concentration of 26.0
Summary of the method: as §3

Rattus norvegicus [19] = species: Rattus norvegicus; experiment: Ability of to inactivate rat muscle adenylate kinase was determined activity expresses as Percent loss of inactivation
Summary of the method: as §2

Escherichia coli [20] = experiment: Ability to inactivate adenylate kinase was determined, after exposing enzyme to mM levels of MgATP at pH 7.6 at a concentration of 9.7
Summary of the method: as §3

Escherichia coli [21] = experiment: Ability to inactivate adenylate kinase was determined, after exposing enzyme to mM levels of MgATP at pH 7.6 at a concentration of 9.9
Summary of the method: as §3

Escherichia coli [22] = experiment: Ability to inactivate Escherichia coli adenylate kinase after exposing enzyme to 0 mM levels of MgATP at concentration of 8.1 mM, pH 7.6
Summary of the method: as §3

Escherichia coli [23] = experiment: Ability of 13.2 mM compound to inactivate Escherichia coli adenylate kinase was determined, after exposing enzyme to 0 mM levels of MgATP after 6 hr at 22 degree C
Summary of the method: as §3

Escherichia coli [24] = experiment: Ability of 13.2 mM compound to inactivate Escherichia coli adenylate kinase was determined, after exposing enzyme to 10.7 mM levels of MgATP after 6 hr at 22 degree C
Summary of the method: as §3

Escherichia coli [25] = experiment: Ability to inhibit Escherichia coli adenylate kinase II activity expressed as Maximum velocity; type: ADME
Summary of the method: (§4)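 E. coli B adenylate kinase, partially purified 27-fold (streptomycin, ammonium sulfate fractionation, DEAE-cellulose; fraction IV). ATP derivatives tested as 1:1 Mg²⁺ complexes as phosphate donor. Coupled PK/LDH NADH-oxidation spectrophotometric assay in 0.1 M Tris-HCl pH 7.6 with 2 mM MgSO₄, 0.12 M KCl, 0.31 mM PEP, 0.38 mM NADH and 0.25 mM AMP. Constants came from linear Lineweaver-Burk plots of initial velocity, using ≥5 substrate levels across 0.5–4.0 × KM.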

Escherichia coli [26] = experiment: Ability inactivate Escherichia coli adenylate kinase was determined, after exposing enzyme to mM levels of MgATP at pH 7.6
Summary of the method: as §3

Escherichia coli [27] = experiment: Ability to inhibit Escherichia coli adenylate kinase II activity expressed as half maximal velocity; type: ADME, organism-based; details: in vivo
Summary of the method: as §4

[28] = system: Adenylate kinase, muscle isozyme (Rattus norvegicus); experiment: Ability of the 1.14 mM compound to inactivate rat muscle adenylate kinase was determined, after exposing enzyme to 0 mM levels of MgATP, activity expressed as percent loss of inactivation
Escherichia coli [29] = experiment: Ability to inactivate Escherichia coli adenylate kinase after exposing enzyme to 0 mM levels of MgATP at concentration of 11.8 mM, pH 7.6
Summary of the method: as §3

Compound: O=C(CI)NCCCCCCCCNc1ncnc2c1ncn2C1O[C@H](CO)[C@@H](O)[C@H]1O (stereo partly drawn)
Loss of inactivation [1]: 30%

Compound: NCCCCCCNc1nc2c(N)ncnc2n1C1O[C@H](COP(=O)(O)OP(=O)(O)OP(=O)(O)O)[C@@H](O)[C@H]1O (stereo partly drawn)
Vmax (Escherichia coli [2]): 0%

Compound: O=C(CI)NCCCC(=O)NCCCCCCNc1ncnc2c1ncn2[C@@H]1O[C@H](COP(=O)(O)OP(=O)(O)OP(=O)(O)O)[C@@H](O)[C@H]1O
Loss of inactivation (Rattus norvegicus [3]): 0%

Compound: O=C(CI)NCCCCCCCNc1ncnc2c1ncn2[C@@H]1O[C@H](COP(=O)(O)OP(=O)(O)OP(=O)(O)O)[C@@H](O)[C@H]1O
Inactivation (Escherichia coli [4]): 7%
Loss of inactivation (Rattus norvegicus [5]): 20%

Compound: NC(=O)CI
Loss of inactivation [11]: 0%

Compound: O=C(CI)NCCCCCC(=O)NCCCCNc1ncnc2c1ncn2[C@@H]1O[C@H](COP(=O)(O)OP(=O)(O)OP(=O)(O)O)[C@@H](O)[C@H]1O
Inactivation (Escherichia coli [12]): 5%

Compound: Nc1ncnc2c1nc(NCCCCCCNC(=O)CI)n2[C@@H]1O[C@H](COP(=O)(O)OP(=O)(O)OP(=O)(O)O)[C@@H](O)[C@H]1O
Ki [13]: 0.3 mM

Compound: O=C(CI)NCCCCNc1ncnc2c1ncn2[C@@H]1O[C@H](COP(=O)(O)OP(=O)(O)OP(=O)(O)O)[C@@H](O)[C@H]1O
Inactivation [14]: 2%

Compound: CC(=O)NCCCCCCNc1nc2c(N)ncnc2n1C1O[C@H](COP(=O)(O)OP(=O)(O)OP(=O)(O)O)[C@@H](O)[C@H]1O (stereo partly drawn)
Vmax (Escherichia coli [2]): 0%

Compound: O=C(CI)NCCCCCCNc1ncnc2c1ncn2[C@@H]1O[C@H](COP(=O)(O)OP(=O)(O)OP(=O)(O)O)[C@@H](O)[C@H]1O
Inactivation (Escherichia coli [18]): 46% and 47%
Loss of inactivation (Rattus norvegicus [19]): 8%
Inactivation (Escherichia coli [20]): 25%
Inactivation (Escherichia coli [21]): 25%

Compound: CN(CCCCN(C)c1ncnc2c1ncn2[C@@H]1O[C@H](COP(=O)(O)OP(=O)(O)OP(=O)(O)O)[C@@H](O)[C@H]1O)C(=O)CCCCCCNC(=O)CI
Ki [13]: 1.6 mM
Vmax (Rattus norvegicus [8]): 0%
Vmax (Rattus norvegicus [10]): 0%
Vmax (Escherichia coli [25]): 0%
Inactivation (Escherichia coli [26]): 2%
Ki [16]: 2.1 mM

Compound: Nc1ncnc2c1ncn2[C@@H]1O[C@H](COP(=O)(O)OP(=O)(O)OP(=O)(O)O)[C@@H](O)[C@H]1O [ADENOSINE TRIPHOSPHATE]
Km (Rattus norvegicus [6]): 90 µM
Vmax (Rattus norvegicus [8]): 100%
Km (Rattus norvegicus [9]): 90 µM
Km (Escherichia coli [27]): 60 µM
Vmax (Rattus norvegicus [10]): 100%
Vmax (Escherichia coli [25]): 100%

Compound: CN(CCCN(C)C(=O)CCCNc1ncnc2c1ncn2[C@@H]1O[C@H](COP(=O)(O)OP(=O)(O)OP(=O)(O)O)[C@@H](O)[C@H]1O)C(=O)CCCNC(=O)CI
Inactivation (Escherichia coli [29]): 0%

Compound: CN(CCCCCCN(C)c1ncnc2c1ncn2[C@@H]1O[C@H](COP(=O)(O)OP(=O)(O)OP(=O)(O)O)[C@@H](O)[C@H]1O)C(=O)CCCCCNC(=O)CI
Ki [13]: 1.9 mM
Vmax (Rattus norvegicus [8]): 0%
Vmax (Rattus norvegicus [10]): 0%
Inactivation [15]: 1%
Ki [16]: 2.4 mM

Further lines, results first:

Km (Rattus norvegicus [6]): 400 µM
Ki [7]: 5.9 mM
Vmax (Rattus norvegicus [8]): 5%
Km (Rattus norvegicus [9]): 1600 µM
Vmax (Rattus norvegicus [10]): 2%
Compound: O=C(CI)NCCNc1ncnc2c1ncn2[C@@H]1O[C@H](COP(=O)(O)OP(=O)(O)OP(=O)(O)O)[C@@H](O)[C@H]1O

Vmax (Escherichia coli [2]): 0%
Compound: CN(CCCN(C)C(=O)CCCCNc1ncnc2c1ncn2[C@@H]1O[C@H](COP(=O)(O)OP(=O)(O)OP(=O)(O)O)[C@@H](O)[C@H]1O)C(=O)CCCCNC(=O)OCc1ccccc1

Ki [13]: 1.8 mM
Vmax (Rattus norvegicus [8]): 0%
Vmax (Rattus norvegicus [10]): 0%
Inactivation [15]: 0%
Ki [16]: 2.2 mM
Compound: CN(CCCCCCN(C)c1ncnc2c1ncn2[C@@H]1O[C@H](COP(=O)(O)OP(=O)(O)OP(=O)(O)O)[C@@H](O)[C@H]1O)C(=O)CCCCCCNC(=O)CI

Km (Rattus norvegicus [6]): 1100 µM
Inactivation [17]: 12%
Vmax (Rattus norvegicus [8]): 5%
Km (Rattus norvegicus [9]): 400 µM
Vmax (Rattus norvegicus [10]): 6%
Compound: O=C(CI)NCCCCCCCCNc1ncnc2c1ncn2[C@@H]1O[C@H](COP(=O)(O)OP(=O)(O)OP(=O)(O)O)[C@@H](O)[C@H]1O

Vmax (Escherichia coli [2]): 0%
Compound: NCCCCCNc1ncnc2c1ncn2C1O[C@H](COP(=O)(O)OP(=O)(O)OP(=O)(O)O)[C@@H](O)[C@H]1O (stereo partly drawn)

Inactivation (Escherichia coli [22]): 4%
Compound: O=C(CI)NCCCCCCC(=O)NCCCCCCNc1ncnc2c1ncn2[C@@H]1O[C@H](COP(=O)(O)OP(=O)(O)OP(=O)(O)O)[C@@H](O)[C@H]1O

Km (Rattus norvegicus [6]): 400 µM
Vmax (Rattus norvegicus [8]): 21%
Inactivation (Escherichia coli [23]): 37%
Km (Rattus norvegicus [9]): 1000 µM
Inactivation (Escherichia coli [24]): 36%
Vmax (Rattus norvegicus [10]): 9%
Ki [16]: 6.2 mM
Compound: O=C(CI)NCCCCCNc1ncnc2c1ncn2[C@@H]1O[C@H](COP(=O)(O)OP(=O)(O)OP(=O)(O)O)[C@@H](O)[C@H]1O

Loss of inactivation [28]: 0%
Compound: CC(=O)NCCCCCCCCNc1ncnc2c1ncn2C1O[C@H](COP(=O)(O)O)[C@@H](O)[C@H]1O (stereo partly drawn)
